Screens from PubChem BioAssay.
Sampled rows, rich in hits. Any-hit rate of the full collection: about 4.3%.
MC4R ag barr – agonists of human melanocortin 4 receptor (MC4R) beta-arrestin | activation, % at 8.9 µM | U2OS MC4R beta-arrestin complementation, luminescence; percent of melanotan II response, DMSO zero | P32245 | 360,000 tested, 0.98% active | AID 540308;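 active means activation above a per-plate cutoff, the mean activation of sample wells on that plate plus 3 SD, cut at about 8% in these data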
Target sequence (P32245 whole entry, looked up): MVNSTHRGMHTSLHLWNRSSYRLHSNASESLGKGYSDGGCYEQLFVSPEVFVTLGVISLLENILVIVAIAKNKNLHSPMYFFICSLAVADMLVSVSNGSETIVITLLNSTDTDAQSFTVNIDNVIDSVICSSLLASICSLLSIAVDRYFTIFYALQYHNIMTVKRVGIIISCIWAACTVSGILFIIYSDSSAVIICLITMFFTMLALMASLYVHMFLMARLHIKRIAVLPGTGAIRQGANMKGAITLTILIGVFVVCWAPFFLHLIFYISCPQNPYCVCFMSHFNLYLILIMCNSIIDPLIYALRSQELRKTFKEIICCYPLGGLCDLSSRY
HTR2A ag – agonists of mouse serotonin 5-HT2A receptor (HTR2A); 360,000 tested, 0.66% active; CHO-K1 mHTR2A beta-arrestin complementation, luminescence; percent of 30 µM serotonin response; activation, % at 7.6 µM; P35363;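 active means activation above a run cutoff, the mean activation of all tested compounds plus 3 SD, cut at about 14% in these data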;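 further: 0% = plate median of compound wells and 100% = 30 µM serotonin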
B2AR ag – agonists of human beta-2 adrenergic receptor inducing internalization. Am2.2-beta2AR cells, FAP receptor internalization, flow cytometry. 340,000 tested, 0.43% active. response, % (no concentration beside the values). P07550;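 active means response above a set limit, near 3 SD of response in nonfluorescent compounds, cut at about 42% in these data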
MC4R antag cAMP – antagonists of human melanocortin 4 receptor (MC4R); MC4R-expressing cells, MTII-stimulated cAMP, LANCE TR-FRET; P32245; 360,000 tested, 0.48% active; AID 540295; inhibition, % at 6.5 µM;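 active means inhibition above its plate's cutoff, the mean of tested wells on that plate plus 3 SD, cut at about 29% in these data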;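 further: 0% = Melanotan II alone and 100% = Melanotan II plus saturating MCL0020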
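System – human MC4R-expressing U2OS cells · Also added – Melanotan II · Dosing – one concentration, 6.5 µM nominal · Timing – 30-min compound, 1-h challenge, 1-h detection, room temperature · Measured by – Eu-cAMP/anti-cAMP TR-FRET, emission 671 nm · Replicates – singlicate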
TAAR1 agonist – human TAAR1 agonism; CHO RD-HGA16 TAAR1, Fluo-8 calcium fluorescence; vehicle wells 0%, saturating PEA agonist 100%; 360,000 tested, 0.99% active; AID 624467; activation, % at 3 µM;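 active means activation above the mean activation of all test compounds in the run plus 3 SD, cut at about 38% in these data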
Target sequence (Q96RJ0 whole entry, looked up): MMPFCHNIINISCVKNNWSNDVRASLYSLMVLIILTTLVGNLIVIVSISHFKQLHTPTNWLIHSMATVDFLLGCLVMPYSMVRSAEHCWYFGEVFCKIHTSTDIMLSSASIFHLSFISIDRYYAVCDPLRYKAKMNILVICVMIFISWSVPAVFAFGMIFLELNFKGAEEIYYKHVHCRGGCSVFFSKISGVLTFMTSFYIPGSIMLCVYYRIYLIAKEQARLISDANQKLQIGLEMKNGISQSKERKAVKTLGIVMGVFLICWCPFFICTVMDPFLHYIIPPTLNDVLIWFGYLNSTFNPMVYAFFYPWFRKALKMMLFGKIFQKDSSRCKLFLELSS
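System: CHO-derived RD-HGA16 cells with stable Gα16 and human TAAR1 / Times: 17-24 h plating, Fluo-8 75 min 37 °C, 30 min RT / Technique: calcium-sensitive Fluo-8 signal, excitation 470-495, emission 515-575 nm / Measure: % activation relative to PEA EC100 response / Benchmarks: DMSO and PEA EC100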
TAAR1 antagonist – antagonists of human TAAR1 | Q96RJ0 | CHO RD-HGA16 TAAR1, Fluo-8 calcium fluorescence, antagonist | inhibition, % at 3 µM | 360,000 tested, 1.5% active | AID 624466;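 active means inhibition above a per-plate cutoff, the mean inhibition of test compounds on that plate plus 3 SD, cut at about 49% in these data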;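 further: 0% = DMSO plus EC80 beta-PEA response and 100% = DMSO alone without agonist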
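Test system – hTAAR1-expressing CHO RD-HGA16 cells, Gα16-coupled · Reagent – β-PEA at EC80 concentration, post-compound challenge · Compound dosing – 3 µM, single point · Timing – 140 s kinetic read after compound, 140 s after agonist · Detection – Fluo-8 intracellular calcium dye fluorescence, real-time kinetic reads · Control set – DMSO and EC80 PEA controls · Repeats – n of 1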
TAAR1 ag conf – human TAAR1 agonism, confirmed; shares compounds with TAAR1 agonist; CHO RD-HGA16 TAAR1, Fluo-8 calcium fluorescence; scaled: DMSO 0%, maximal phenethylamine 100%; activation, % at 3 µM; 2,400 tested, 82% active; AID 651783;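 active means activation above a cutoff set at the run's mean compound activation plus 3 SD, cut at about 39% in these data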
Ga16 ag counter – nonselective agonist in parental cells, TAAR1 agonist counter-screen; shares compounds with TAAR1 agonist; CHO-Ga16 parental, Fluo-8 calcium fluorescence; normalized to maximal ATP response, DMSO zero; activation, % at 3 µM; 2,400 tested, 50% active; AID 651787;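 active means activation above the run cutoff, the mean activation over all tested wells plus 3 SD, cut at about 12% in these data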;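 further: 0% = DMSO wells and 100% = maximal ATP response on the peak over basal ratio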
TAAR1 desens – TAAR1 response desensitization, agonist counter-screen. CHO RD-HGA16 hTAAR1, Fluo-8 calcium, beta-PEA response inhibition. 2,400 tested, 46% active. shares compounds with TAAR1 agonist. inhibition, % at 3 µM;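 active means inhibition above the run cutoff, the mean inhibition of all test compounds plus 3 SD, cut at about 49% in these data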;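 further: beta-PEA stimulus applied at its EC80; loss of beta-PEA calcium signal after compound pretreatment read as receptor desensitization; 0% = DMSO with beta-PEA at EC80 and 100% = DMSO alone without agonist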
Ga16 antag count – counter-screen for TAAR1 agonists: nonselective Ga16 antagonists; inhibition, % at 3 µM; shares compounds with TAAR1 agonist; AID 651952; CHO-Ga16 ATP-induced calcium, Fluo-8 fluorescence; 2,400 tested, 39% active;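 active means inhibition above the plate's mean compound inhibition plus 3 SD, computed per plate, cut at about 22% in these data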;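 further: 0% = EC80 ATP with DMSO and 100% = DMSO wells without ATP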
Active calls of the source: *.

Results for O=C(CCN1CCc2ccccc2C(c2ccccc2)C1)c1ccc2c(c1)OCCO2 (configuration not stated) ?
MC4R ag barr: -4; HTR2A ag: -8; B2AR ag: 3; MC4R antag cAMP: 24; TAAR1 agonist: 73*; TAAR1 antagonist: 52*; TAAR1 ag conf: 75*; Ga16 ag counter: 1; TAAR1 desens: 77*; Ga16 antag count: 12

Results for O=C(COc1ccc(F)cc1)NNC(=O)c1cc2ccccc2oc1=O ?
MC4R ag barr: -1; HTR2A ag: 8; B2AR ag: -5; MC4R antag cAMP: 3; Ga16 ag counter: 0; Ga16 antag count: 4

How did COc1cc2c(cc1OC)n(CC(=O)NC1CCCCCC1)n1c(C)cc(=O)nc21 do in these assays?
MC4R ag barr: -1; HTR2A ag: 5; B2AR ag: 13; MC4R antag cAMP: 9; TAAR1 agonist: -1; TAAR1 antagonist: 1

How did Cc1cc(NCc2ccccc2)nc(N2CCOCC2)n1 do in these assays?
MC4R ag barr: -2; HTR2A ag: -5; B2AR ag: -9; MC4R antag cAMP: 0; TAAR1 agonist: 11; TAAR1 antagonist: -1

Results for Cc1ccccc1-n1nnnc1SCC(=O)c1c(N)n(C)c(=O)n(C)c1=O ?
MC4R ag barr: -2; HTR2A ag: 1; B2AR ag: -5; MC4R antag cAMP: 9; TAAR1 agonist: 93*; TAAR1 antagonist: 11; TAAR1 ag conf: 130*; Ga16 ag counter: 87*; TAAR1 desens: 42; Ga16 antag count: 14

Results for O=C(CN(c1ccc(Cl)c(Cl)c1)S(=O)(=O)c1ccccc1)N1CCc2ccccc2C1 ?
MC4R ag barr: 4; HTR2A ag: -10; B2AR ag: 4; MC4R antag cAMP: 6; TAAR1 agonist: 58*; TAAR1 antagonist: 10; TAAR1 ag conf: 76*; Ga16 ag counter: 5; TAAR1 desens: 32; Ga16 antag count: 12

What do the screens show for `COc1cc(/C=N/NC(=O)c2ccncc2)ccc1OC(=O)c1cccc(Br)c1`?
MC4R ag barr: 0; HTR2A ag: 1; B2AR ag: 4; MC4R antag cAMP: 7; TAAR1 agonist: 18; TAAR1 antagonist: 44

Results for COc1ccc(N/N=C/c2c(C(=O)O)ccc3ccccc23)cc1 ?
MC4R ag barr: -1; HTR2A ag: -4; B2AR ag: 6; MC4R antag cAMP: 8; TAAR1 agonist: 62*; TAAR1 antagonist: 6; TAAR1 ag conf: 62*; Ga16 ag counter: 13*; TAAR1 desens: 35; Ga16 antag count: 18

What do the screens show for `CCCc1ccc(-c2cc(NC(=O)Cc3c(C)[nH]c4ccccc34)ccc2N(C)c2cccnc2)cc1`?
TAAR1 agonist: 0; TAAR1 antagonist: -1

Results for C/C(NCCc1ccc(O)cc1)=C1/CCOC1=O ?
MC4R ag barr: -2; HTR2A ag: -3; MC4R antag cAMP: 11; TAAR1 agonist: 83*; TAAR1 antagonist: 83*; TAAR1 ag conf: 91*; Ga16 ag counter: 3; TAAR1 desens: 69*; Ga16 antag count: -6

What do the screens show for `COc1ccc(NC(=S)N2CCc3ccccc3C2)cc1`?
MC4R ag barr: -1; HTR2A ag: -3; B2AR ag: -8; MC4R antag cAMP: 9; TAAR1 agonist: 84*; TAAR1 antagonist: 53*; TAAR1 ag conf: 93*; Ga16 ag counter: 9; TAAR1 desens: 31; Ga16 antag count: -3

How did CCCOC1CCCN(C(=O)c2cc(Cl)c(Cl)cc2C(=O)O)C1 (configuration not stated) do in these assays?
MC4R ag barr: -1; HTR2A ag: -1; B2AR ag: -2; MC4R antag cAMP: 5; TAAR1 agonist: 65*; TAAR1 antagonist: 24; TAAR1 ag conf: 82*; Ga16 ag counter: 4; TAAR1 desens: 51*; Ga16 antag count: 15

How did CC1=C[C@@H]2[C@H]3C(=O)N(Cc4ccccc4)C(=O)[C@H]3[C@@H]1[C@@H]1O[C@@]3(C(=O)N(C)c4ccccc43)C3=C(CCCC3=O)N21 do in these assays?
TAAR1 agonist: 8; TAAR1 antagonist: -3

What do the screens show for `COc1cc(OC)cc(C(=O)NNC(=O)C2CCC2)c1`?
MC4R ag barr: -1; HTR2A ag: -6; MC4R antag cAMP: 7; TAAR1 agonist: 0; TAAR1 antagonist: -6

What do the screens show for `COC(=O)C1=C(C)N(C)C(=NCc2ccccc2C(F)(F)F)NC1c1ccc(F)cc1` (configuration not stated)?
TAAR1 agonist: 4; TAAR1 antagonist: -10

What do the screens show for `CCOC(=O)C1=CCN(S(=O)(=O)c2ccc(Cl)cc2)C1c1ccc(Cl)c(Cl)c1` (configuration not stated)?
TAAR1 agonist: 3; TAAR1 antagonist: 12

What do the screens show for `Cc1ccccc1OCC(=O)N1CCc2ccccc2C1`?
MC4R ag barr: -2; HTR2A ag: 1; B2AR ag: 18; MC4R antag cAMP: 5; TAAR1 agonist: 42*; TAAR1 antagonist: 19; TAAR1 ag conf: 88*; Ga16 ag counter: 2; TAAR1 desens: 31; Ga16 antag count: -3

What do the screens show for `COc1ccc(-c2sc3ccccc3c2-c2ccc(O)cc2)cc1`?
MC4R ag barr: 0; HTR2A ag: 2; B2AR ag: 23; MC4R antag cAMP: 7; TAAR1 agonist: 6; TAAR1 antagonist: 32

Results for NNC(=O)c1cc(-c2cccs2)nc2ccccc12 ?
MC4R ag barr: 1; HTR2A ag: -9; B2AR ag: -18; MC4R antag cAMP: 6; TAAR1 agonist: -2; TAAR1 antagonist: -17
